# In ChEMBL document CHEMBL5724801, “EUbOPEN Chemogenomics Library - Multiplex” (2024):
# Several values for one entry are separate records, joined by “and”; a condition that tells them apart may be missing. Equal entries are not always repeated.
# Assays:
# Fibroblast = assay: Multiplex assay against human fibroblast; format: toxicity, cell-based
# How it was run: (§1)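 Compound was added to live cells that had been stained at seeding with Hoechst33342, BioTracker Green Microtubule Cytoskeleton Dye, MitoTracker Red and Annexin V Alexa Fluor 680, and imaging followed on a CQ1 microscope at 37°C and 5% CO2. CellPathfinder machine-learning gating divided cells into Hoechst high-intensity objects or normal cells, normal cells into healthy, pyknosed or fragmented nuclei, and pyknosed cells into mitotic or apoptotic. Tubulin, mitochondrial-mass and membrane-permeability phenotypes are per cents of healthy-nucleus cells.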
# HEK-293T = assay: Multiplex assay against HEK293T; format: toxicity, cell-based; conditions: human; how it was run: as §1
# [1] = 12 h, 1 µM, compound concentration 1 uM
# [2] = 12 h, 10 µM, compound concentration 10 uM
# [3] = 24 h, 1 µM, compound concentration 1 uM
# [4] = 24 h, 10 µM, compound concentration 10 uM
# [5] = 48 h, 1 µM, compound concentration 1 uM
# [6] = 48 h, 10 µM, compound concentration 10 uM
smiles,measurement,setting,value
CN(C)CCCn1cc(C2=C(c3c[nH]c4ccccc34)C(=O)NC2=O)c2ccccc21 [GF-109203],Population Apoptotic (%),Fibroblast; [1],9.09% and 22.5%
same,Population Healthy Nuclei (%),Fibroblast; [1],57.53% and 77.2%
same,Population Hoechst High Intensity Objects (%),Fibroblast; [1],0%
same,Population Membrane Permeable-Phenotype (%),Fibroblast; [1],4.67% and 8.05%
same,Population Mitochondria Different-Phenotype (%),Fibroblast; [1],13.08% and 28.19%
same,Population Mitotic Cells (%),Fibroblast; [1],90.91% and 77.5%
same,Population Normal (%),Fibroblast; [1],100%
same,Population Pyknosed Nuclei (%),Fibroblast; [1],29.57% and 20.73%
same,Population Tubulin-Different-Phenotype (%),Fibroblast; [1],29.91% and 44.3%
same,Total Cell Count,Fibroblast; [1],186 and 193
same,Population Apoptotic (%),Fibroblast; [2],5.95% and 14.93%
same,Population Fragmented Nuclei (%),Fibroblast; [2],4.14% and 6.85%
same,Population Healthy Nuclei (%),Fibroblast; [2],46.15% and 47.26%
same,Population Hoechst High Intensity Objects (%),Fibroblast; [2],0%
same,Population Membrane Permeable-Phenotype (%),Fibroblast; [2],14.1% and 14.49%
same,Population Mitochondria Different-Phenotype (%),Fibroblast; [2],57.69% and 36.23%
same,Population Mitotic Cells (%),Fibroblast; [2],94.05% and 85.07%
same,Population Normal (%),Fibroblast; [2],100%
same,Population Pyknosed Nuclei (%),Fibroblast; [2],49.7% and 45.89%
same,Population Tubulin-Different-Phenotype (%),Fibroblast; [2],84.62% and 86.96%
same,Total Cell Count,Fibroblast; [2],169 and 146
same,Population Fragmented Nuclei (%),Fibroblast; [3],6.12% and 5.42%
same,Population Healthy Nuclei (%),Fibroblast; [3],63.78% and 77.34%
same,Population Hoechst High Intensity Objects (%),Fibroblast; [3],0%
same,Population Membrane Permeable-Phenotype (%),Fibroblast; [3],11.2% and 2.55%
same,Population Mitochondria Different-Phenotype (%),Fibroblast; [3],10.4% and 22.93%
same,Population Mitotic Cells (%),Fibroblast; [3],98.31% and 85.71%
same,Population Normal (%),Fibroblast; [3],100%
same,Population Pyknosed Nuclei (%),Fibroblast; [3],30.1% and 17.24%
same,Population Tubulin-Different-Phenotype (%),Fibroblast; [3],35.2% and 51.59%
same,Total Cell Count,Fibroblast; [3],196 and 203
same,Population Fragmented Nuclei (%),Fibroblast; [4],6.7% and 5.38%
same,Population Healthy Nuclei (%),Fibroblast; [4],54.19% and 38.46%
same,Population Hoechst High Intensity Objects (%),Fibroblast; [4],0%
same,Population Membrane Permeable-Phenotype (%),Fibroblast; [4],11.34% and 10%
same,Population Mitochondria Different-Phenotype (%),Fibroblast; [4],50.52% and 40%
same,Population Mitotic Cells (%),Fibroblast; [4],95.71% and 80.82%
same,Population Normal (%),Fibroblast; [4],100%
same,Population Pyknosed Nuclei (%),Fibroblast; [4],39.11% and 56.15%
same,Population Tubulin-Different-Phenotype (%),Fibroblast; [4],94.85% and 94%
same,Total Cell Count,Fibroblast; [4],179 and 130
same,Population Fragmented Nuclei (%),Fibroblast; [5],9.05% and 3.52%
same,Population Healthy Nuclei (%),Fibroblast; [5],77.62% and 88.94%
same,Population Hoechst High Intensity Objects (%),Fibroblast; [5],0%
same,Population Membrane Permeable-Phenotype (%),Fibroblast; [5],3.07% and 7.91%
same,Population Mitochondria Different-Phenotype (%),Fibroblast; [5],12.27% and 18.64%
same,Population Mitotic Cells (%),Fibroblast; [5],92.86% and 66.67%
same,Population Normal (%),Fibroblast; [5],100%
same,Population Pyknosed Nuclei (%),Fibroblast; [5],13.33% and 7.54%
same,Population Tubulin-Different-Phenotype (%),Fibroblast; [5],25.15% and 48.02%
same,Total Cell Count,Fibroblast; [5],210 and 199
same,Population Apoptotic (%),Fibroblast; [6],20.9% and 48.15%
same,Population Fragmented Nuclei (%),Fibroblast; [6],6.19% and 13.29%
same,Population Healthy Nuclei (%),Fibroblast; [6],59.28% and 30.07%
same,Population Hoechst High Intensity Objects (%),Fibroblast; [6],0%
same,Population Mitochondria Different-Phenotype (%),Fibroblast; [6],56.52% and 46.51%
same,Population Mitotic Cells (%),Fibroblast; [6],79.1% and 51.85%
same,Population Normal (%),Fibroblast; [6],100%
same,Population Pyknosed Nuclei (%),Fibroblast; [6],34.54% and 56.64%
same,Population Tubulin-Different-Phenotype (%),Fibroblast; [6],93.04% and 86.05%
same,Total Cell Count,Fibroblast; [6],194 and 143
same,Population Apoptotic (%),HEK-293T; [1],9.36% and 6.29%
same,Population Fragmented Nuclei (%),HEK-293T; [1],1.17% and 4.02%
same,Population Hoechst High Intensity Objects (%),HEK-293T; [1],0.58% and 0%
same,Population Membrane Permeable-Phenotype (%),HEK-293T; [1],0% and 4.17%
same,Population Mitochondria Different-Phenotype (%),HEK-293T; [1],26.35% and 29.17%
same,Population Mitotic Cells (%),HEK-293T; [1],90.64% and 93.71%
same,Population Normal (%),HEK-293T; [1],99.42% and 100%
same,Population Pyknosed Nuclei (%),HEK-293T; [1],50% and 82.18%
same,Total Cell Count,HEK-293T; [1],344 and 174
same,Population Apoptotic (%),HEK-293T; [2],11.11% and 17.19%
same,Population Fragmented Nuclei (%),HEK-293T; [2],4.81% and 3.4%
same,Population Hoechst High Intensity Objects (%),HEK-293T; [2],0.32% and 0%
same,Population Membrane Permeable-Phenotype (%),HEK-293T; [2],0% and 7.14%
same,Population Mitotic Cells (%),HEK-293T; [2],88.89% and 82.81%
same,Population Normal (%),HEK-293T; [2],99.68% and 100%
same,Population Pyknosed Nuclei (%),HEK-293T; [2],57.69% and 87.07%
same,Population Tubulin-Different-Phenotype (%),HEK-293T; [2],52.99% and 57.14%
same,Total Cell Count,HEK-293T; [2],313 and 147
same,Population Apoptotic (%),HEK-293T; [3],15.57% and 18.97%
same,Population Fragmented Nuclei (%),HEK-293T; [3],1.6% and 5.42%
same,Population Healthy Nuclei (%),HEK-293T; [3],73.95% and 24.7%
same,Population Hoechst High Intensity Objects (%),HEK-293T; [3],0%
same,Population Membrane Permeable-Phenotype (%),HEK-293T; [3],1.36% and 4.88%
same,Population Mitochondria Different-Phenotype (%),HEK-293T; [3],10.84% and 17.07%
same,Population Mitotic Cells (%),HEK-293T; [3],84.43% and 81.03%
same,Population Normal (%),HEK-293T; [3],100%
